The target of series [1] is T1, Estrogen receptor (Homo sapiens, UniProt P03372).
T1 sequence (P03372 whole entry): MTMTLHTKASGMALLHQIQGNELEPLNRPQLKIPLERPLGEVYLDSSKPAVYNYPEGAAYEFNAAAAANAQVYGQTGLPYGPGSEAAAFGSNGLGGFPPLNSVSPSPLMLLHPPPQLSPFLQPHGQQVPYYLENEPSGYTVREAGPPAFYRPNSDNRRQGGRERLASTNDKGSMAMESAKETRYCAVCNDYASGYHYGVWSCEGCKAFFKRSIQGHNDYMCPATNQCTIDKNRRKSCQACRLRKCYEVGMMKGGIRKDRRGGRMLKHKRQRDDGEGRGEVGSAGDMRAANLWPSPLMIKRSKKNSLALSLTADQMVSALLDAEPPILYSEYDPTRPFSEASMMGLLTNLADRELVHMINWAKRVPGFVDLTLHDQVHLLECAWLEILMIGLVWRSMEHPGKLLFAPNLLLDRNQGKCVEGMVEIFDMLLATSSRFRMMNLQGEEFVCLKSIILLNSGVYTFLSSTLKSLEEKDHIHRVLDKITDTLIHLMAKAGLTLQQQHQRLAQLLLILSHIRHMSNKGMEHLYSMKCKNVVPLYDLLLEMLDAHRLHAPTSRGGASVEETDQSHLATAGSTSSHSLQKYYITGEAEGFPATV
Briefly: Binding affinity to ERalpha (unknown origin).

A short description of series [2]: AUC in human MCF7 cells xenografted nu/nu mouse implanted with 17beta-estradiol time release pellets dosed orally once daily for 4 weeks. The format is ADME, organism-based. The following applies: in vivo, po. Background: In xenograft studies the graft and the host belong to different species.
Series [3] in a line: Volume of distribution at steady state in mouse at 3 mg/kg, iv. The format is ADME, organism-based. The following applies: in vivo, read-out: Vdss. The gist of the method: (§1)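 Mouse or rat PK: single intravenous dose 3 mg/kg or oral dose 10 mg/kg, vehicle PEG400/PVP/Tween 80/0.5% CMC in water (9:0.5:0.5:90).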
Series [4] can be described thus: Half life in rat at 3 mg/kg, iv. It is filed as ADME, organism-based. The following applies: in vivo. The gist of the method:
as §1

The test system of series [5] is Rattus norvegicus. Briefly: Reduction in uterine wet weight in ethynyl estradiol-stimulated CD-IGS rat at 1 mg/kg, po dosed daily for 3 days by gavage followed 15 mins later by 0.1 mg/kg, po ethynyl estradiol and measured 24 hrs after last dose by immature rat uterine wet weight assay. It is filed as functional. The gist of the method:
(§2)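 Female immature CD-IGS rats, 21 days old on arrival; oral gavage of vehicle or compound daily for 3 days, ethynyl estradiol 0.1 mg/kg orally 15 min after each dose. Day 4, 24 h post-dose, plasma taken, then uterus removed and weighed. Reduction = 100 x (VehicleEE – Cpd)/(VehicleEE – Vehicle).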

Series [6] relates to Rattus norvegicus. Nature of the series: In-vivo inverse agonist activity at ERalpha in CD-IGS rat assessed as reduction in uterine wet weight at 10 mg/kg, po dosed daily for 3 days by gavage and measured 24 hrs after last dose by immature rat uterine wet weight assay relative to basal level. The format is functional, organism-based. The gist of the method:
(§3)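 Immature CD-IGS rats given compound orally for 3 days without ethynyl estradiol (agonist mode); on day 4, 24 h after dosing, uterus removed and weighed; wet weight normalized to total body weight.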

The nature of series [7]: Clearance in rat at 3 mg/kg, iv. The format is ADME, organism-based. The note with it: in vivo. The gist of the method: as §1
In series [8] the test system is MCF7. Nature of the series: Antitumor activity against human MCF7 cells xenografted in nu/nu mouse model of tamoxifen-sensitive breast cancer xenograft implanted with 17beta-estradiol time release pellets assessed as reduction tumor volume at 6 mg/kg, po qd for 4 weeks. It is filed as functional, organism-based.
Series [9] in a line: Volume of distribution at steady state in rat at 3 mg/kg, iv. The note with it: in vivo, read-out: Vdss. The format is ADME, organism-based. The gist of the method: as §1
Series [10] concerns the target T1, Estrogen receptor. Nature of the series: Induction of ERalpha degradation in human MCF7 cells in phenol red free RPMI medium containing 5% charcoal dextran-treated FBS incubated for 4 hrs by SP1 and anti-ER rabbit monocolnal antibody based in-cell Western assay.
A short description of series [11]: AUC (0 to infinity) in mouse at 10 mg/kg, po. The format is ADME, organism-based. Set-up: dose 10 mg/kg, route oral, time infinity. The note with it: in vivo.
Series [12] relates to MCF7. Nature of the series: Antiproliferative activity against human MCF7 cells assessed as reduction in cell proliferation in RPMI containing 10% FBS incubated for 5 days by Cell-titer-Glo assay. The format is functional, cell-based. The following applies: MCF7, 120 h. The gist of the method: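 MCF-7 cells, 640/well in RPMI with 10% FBS and 20 mM HEPES, adhered overnight; 10-point 1:5 dilution series (10–0.000005 µM final) for 5 days. CellTiter-Glo luminescence, cell-free medium background subtracted, percent viability vs untreated cells; n ≥ 3.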

The nature of series [13]: Oral bioavailability in rat at 10 mg/kg. It is filed as ADME, organism-based. The following applies: in vivo. The gist of the method:
as §1

Series [14] has as its system MCF7. Briefly: Antitumor activity against human MCF7 cells xenografted in nu/nu mouse model of tamoxifen-resistant breast cancer xenograft implanted with 17beta-estradiol time release pellets assessed as reduction tumor volume at 60 mg/kg, po qd for 4 weeks. The format is functional, organism-based. The gist of the method: (§4)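 Female nu/nu mice with 0.72 mg 60-day 17β-estradiol pellets bearing MCF-7 tumors, pretreated with oral tamoxifen citrate; at ~150-250 mm3 (mean 200 mm3) randomized, tamoxifen stopped, then dosed daily for 4 weeks; tumor volume (length x width2/2) and body weight twice weekly.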

The nature of series [15]: Half life in mouse at 3 mg/kg, iv. The following applies: in vivo. The format is ADME, organism-based. The gist of the method: as §1
Series [16] relates to Rattus norvegicus. Nature of the series: Reduction in uterine wet weight in ethynyl estradiol-stimulated CD-IGS rat at 10 mg/kg, po dosed daily for 3 days by gavage followed 15 mins later by 0.1 mg/kg, po ethynyl estradiol and measured 24 hrs after last dose by immature rat uterine wet weight assay. It is filed as functional. The gist of the method: as §2
Series [17] is described as follows: Cmax in rat at 10 mg/kg, po. The format is ADME, organism-based. Further details: dose 10 mg/kg, route oral. The following applies: in vivo. The gist of the method: as §1
Series [18] in a line: AUC (0 to infinity) in rat at 10 mg/kg, po. The format is ADME, organism-based. Set-up: dose 10 mg/kg, route oral, time infinity. The note with it: in vivo.
A short description of series [19]: AUC in mouse at 10 mg/kg, po. It is filed as ADME, organism-based. The following applies: in vivo. The gist of the method: as §1
Series [20] in a line: Cmax in mouse at 10 mg/kg, po. Further details: dose 10 mg/kg, route oral. The note with it: in vivo. The format is ADME, organism-based. The gist of the method:
as §1

A short description of series [21]: Clearance in mouse at 3 mg/kg, iv. The note with it: in vivo. The format is ADME, organism-based. The gist of the method: as §1
The nature of series [22]: Oral bioavailability in mouse at 10 mg/kg. The format is ADME, organism-based. The note with it: in vivo. The gist of the method: as §1
Series [23] relates to MCF7. Briefly: Antitumor activity against human MCF7 cells xenografted in nu/nu mouse model of tamoxifen-sensitive breast cancer xenograft implanted with 17beta-estradiol time release pellets assessed as reduction tumor volume at 60 mg/kg, po qd for 4 weeks. It is filed as functional, organism-based.
The test system of series [24] is MCF7. Nature of the series: Antitumor activity against human MCF7 cells xenografted in nu/nu mouse model of tamoxifen-resistant breast cancer xenograft implanted with 17beta-estradiol time release pellets assessed as reduction tumor volume at 120 mg/kg, po qd for 4 weeks. The format is functional, organism-based. The gist of the method: as §4
The test system of series [25] is Rattus norvegicus. Briefly: Reduction in uterine wet weight in ethynyl estradiol-stimulated CD-IGS rat at 60 mg/kg, po dosed daily for 3 days by gavage followed 15 mins later by 0.1 mg/kg, po ethynyl estradiol and measured 24 hrs after last dose by immature rat uterine wet weight assay. It is filed as functional. The gist of the method:
as §2

Series [26] has as its system Rattus norvegicus. Briefly: In-vivo agonist activity at ERalpha in CD-IGS rat assessed as increase in uterine wet weight at 60 mg/kg, po dosed daily for 3 days by gavage and measured 24 hrs after last dose by immature rat uterine wet weight assay. It is filed as functional, organism-based. The gist of the method:
as §3

Series [27] has as its system Rattus norvegicus. Nature of the series: Reduction in uterine wet weight in ethynyl estradiol-stimulated CD-IGS rat at 200 mg/kg, po dosed daily for 3 days by gavage followed 15 mins later by 0.1 mg/kg, po ethynyl estradiol and measured 24 hrs after last dose by immature rat uterine wet weight assay. The format is functional. The gist of the method: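 Female immature CD-IGS rats, 21 days old on arrival. Compound or vehicle was given orally by gavage once daily for 3 days, and oral ethynyl estradiol at 0.1 mg/kg followed each dose by 15 min. On day 4, 24 h after dosing, plasma was taken for PK, then the uterus was removed and weighed. % reduction = 100 × (VehicleEE − Cpd)/(VehicleEE − Vehicle).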

Activity calls are given as the source filed them. The calls are words filed in the database; no cut-off is given here.

In the case of `CC1=C(c2cccc(O)c2)C(c2ccc(OC[C@H](C)N3CC[C@@H](C)C3)cc2)Oc2ccc(O)cc21` (some centres not stated), the IC50 (usually the midpoint of a concentration-inhibition curve) in series [1] was determined as 5.1 nM; in series [10], 0.2 nM; in [12], 0.2 nM. Besides, the AUC (commonly the area under the concentration-time curve, a measure of exposure) at 672 h in series [2] is 4600 ng·h/mL. Moreover, the results for the Vd in [3] and in [9] were 6.2 L/kg and 8 L/kg, respectively. For the same compound, the half-life – broadly, how long it takes for the measured level to halve – is 2.9 h in series [4] and 3.6 h in series [15]. Also, the “inhibition (INH)” value stood at 99% in [5] and 111% in [16]. Moreover, the outcome in series [6], in series [8] and in [14] was Active. The figures for the clearance in series [7] and in series [21] were 33 mL/min/kg and 38 mL/min/kg, respectively. Further, the figures for the AUC(0-inf) in series [11] and in [18] were 590 ng·h/mL and 930 ng·h/mL, respectively. Moreover, the bioavailability (commonly dose-corrected exposure relative to a reference, in per cent) in series [13] came out at 18%; in series [22], 13%. The Cmax – broadly, the peak of the concentration-time curve – came out at 140 ng/mL in series [17] and 100 ng/mL in series [20]. In [19], this compound came in with an AUC of 590 ng·h/mL.
As for `CC/C(=C(\c1ccccc1)c1ccc(OCCN(C)C)cc1)c1ccccc1` [TAMOXIFEN], the result in [23] and in series [26] was Active. The result in [24] was inactive. In addition, the “inhibition (INH)” value in [25] is on record as 78%.
With `C[C@]12CC[C@@H]3c4ccc(O)cc4C[C@@H](CCCCCCCCC[S+]([O-])CCCC(F)(F)C(F)(F)F)[C@H]3[C@@H]1CC[C@@H]2O` (some centres not stated) [FULVESTRANT], in series [27], the “inhibition (INH)” value worked out at 110%.
